A selection: hits, their analogues and other compounds. The true share with any hit is near 4%.
CHO parental Ca – counter-screen: ATP calcium response change in parental CHO cells; parental CHO-K1, ATP-induced calcium, Fluo-8 fluorescence; inhibition, % at 5.6 µM; 330,000 compounds, 0.63% hits;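 active = inhibition above that plate's mean sample inhibition plus 3 SD, cut at about 26% in these data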
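Material: Parental CHO cells | Reagent: ATP | Compound dosing: Single nominal dose of 5.6 µM per compound | Detection: Intracellular calcium via Fluo-8 no-wash fluorescent dye | Read-out: % inhibition of ATP-induced calcium mobilization | Benchmarks: Low control ATP plus DMSO, high control DMSO only | Replicates: Singlicate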
OX1R antag-1 – blocks the human orexin 1 receptor; 330,000 compounds, 1.8% hits; OX1R-expressing cells, FRET antagonist read-out; AID 485270; inhibition, % at 6.6 µM; O43613; in the data active = inhibition mostly above about 38%, no sharp cut-off; inactive = mostly below about 40%
TAAR1 antagonist – human TAAR1 antagonism; 360,000 compounds, 1.5% hits; Q96RJ0; AID 624466; inhibition, % at 3 µM; CHO RD-HGA16 TAAR1, Fluo-8 calcium fluorescence, antagonist;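 active = inhibition above a per-plate cutoff, the mean inhibition of test compounds on that plate plus 3 SD, cut at about 49% in these data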
Target sequence (Q96RJ0 whole entry, looked up): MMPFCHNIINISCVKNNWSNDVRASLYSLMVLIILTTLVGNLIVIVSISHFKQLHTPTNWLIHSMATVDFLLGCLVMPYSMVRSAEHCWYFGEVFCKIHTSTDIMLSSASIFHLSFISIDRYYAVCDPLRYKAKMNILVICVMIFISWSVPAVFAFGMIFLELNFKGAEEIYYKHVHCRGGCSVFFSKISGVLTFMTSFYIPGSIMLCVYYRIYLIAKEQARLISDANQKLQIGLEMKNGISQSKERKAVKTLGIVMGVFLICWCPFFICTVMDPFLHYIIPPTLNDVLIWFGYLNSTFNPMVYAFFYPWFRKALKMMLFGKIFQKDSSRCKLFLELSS
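Material: RD-HGA16 CHO cells with stable hTAAR1 and Gα16; Dosing: single nominal final test compound concentration of 3 µM; Schedule: seeding 17-24 h prior, 75-min 37 °C, 30-min RT dye loading; Detection: kinetic Fluo-8 calcium fluorescence measurement; Measure: % inhibition from peak post-agonist over basal fluorescence ratio; Benchmarks: vehicle and agonist controls.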
OX1R antag-2 – antagonists of human orexin 1 receptor; O43613; CHO/OX1R cells, Fluo-8 calcium fluorescence, orexin A; inhibition, % at 5 µM; 330,000 compounds, 0.43% hits; AID 434989;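 active = inhibition above its plate's threshold, mean inhibition of all tested compounds on the plate plus 3 SD, cut at about 37% in these data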
NTR1 agonist – NTR1 (human) agonism | P30989 | NTR1-U2OS beta-arrestin-GFP spot imaging, agonist mode | activation, % at 20 µM | 330,000 compounds, 0.17% hits;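 active = activation at or above 40% of the spot to cytoplasm intensity ratio, with at least 20 cells analyzed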
Target sequence (P30989 whole entry, looked up): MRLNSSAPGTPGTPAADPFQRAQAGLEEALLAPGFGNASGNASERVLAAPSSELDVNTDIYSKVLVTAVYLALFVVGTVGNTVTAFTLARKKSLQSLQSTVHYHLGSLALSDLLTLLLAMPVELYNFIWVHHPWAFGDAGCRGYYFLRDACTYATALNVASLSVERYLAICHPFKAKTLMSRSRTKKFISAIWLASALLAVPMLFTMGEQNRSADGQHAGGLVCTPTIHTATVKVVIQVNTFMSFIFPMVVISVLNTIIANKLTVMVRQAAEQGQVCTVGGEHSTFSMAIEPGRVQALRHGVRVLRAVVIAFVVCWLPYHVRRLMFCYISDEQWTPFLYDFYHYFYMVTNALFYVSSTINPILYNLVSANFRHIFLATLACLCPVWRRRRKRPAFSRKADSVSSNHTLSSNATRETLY
TAAR1 agonist – human TAAR1 agonism; AID 624467; 360,000 compounds, 0.99% hits; CHO RD-HGA16 TAAR1, Fluo-8 calcium fluorescence; vehicle wells 0%, saturating PEA agonist 100%; Q96RJ0; activation, % at 3 µM;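 active = activation above the mean activation of all test compounds in the run plus 3 SD, cut at about 38% in these data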
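Signal – calcium-sensitive Fluo-8 signal, excitation 470-495, emission 515-575 nm · System – RD-HGA16 (CHO) cells co-expressing Gα16 and hTAAR1 · Incubation – 17-24 h seeding, 75 min 37 °C dye, 30 min RT · Compound dosing – 3 µM single concentration · Repeats – no replicates (n 1)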
nonsel antag count – nonselective antagonism, TAAR1 counter-screen | shares compounds with TAAR1 antagonist | counterscreen cell line, calcium fluorescence, antagonist mode | inhibition, % at 3 µM | 2,400 compounds, 77% hits | AID 651780; in the data active = inhibition above about 22%;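 also: CHO-Ga16 host cells stimulated with ATP at an EC80 level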
TAAR1 antag conf – human TAAR1 antagonism, confirmed. shares compounds with TAAR1 antagonist. TAAR1-expressing cells, fluorescence antagonist read-out. inhibition, % at 3 µM. 2,400 compounds, 40% hits; in the data active = inhibition above about 49%;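 also: CHO-Ga16 host cells challenged with agonist PEA near its EC80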
Ga16 ag counter – counter-screen for TAAR1 antagonists: nonselective Ga16 agonists; shares compounds with TAAR1 antagonist; 2,400 compounds, 18% hits; Ga16-expressing cells, calcium fluorescence, agonist counterscreen; activation, % at 3 µM; in the data active = activation above about 12%
TAAR1 ag count – counter-screen for human TAAR1 antagonists: TAAR1 agonists; AID 651955; hTAAR1 cell line, fluorescence activation, agonist mode; shares compounds with TAAR1 antagonist; activation, % at 3 µM; 2,400 compounds, 2% hits; in the data active = activation above about 37%;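 also: CHO cells stably expressing TAAR1 with calcium dye readout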
Each line names hits and unclear results; the compound was inactive in the other large screens (follow-up assays come after a bar, where shown).

COc1ccc(-c2cc(-c3nnc(COC(=O)C4CC4C)o3)c3ccccc3n2)cc1OC (stereo unspecified)	TAAR1 antagonist 65.3 | nonsel antag count inactive | TAAR1 antag conf inactive | Ga16 ag counter inactive | TAAR1 ag count inactive
O=C(O)c1cccc(-n2c(/C=C/c3ccccc3)nc3ccccc3c2=O)c1	none
Cc1c(-c2ccccc2)nc2ccccc2c1C(=O)OCC(=O)Nc1ncc(C(F)(F)F)cc1Cl	TAAR1 antagonist 53.4 | nonsel antag count inactive | TAAR1 antag conf inactive | Ga16 ag counter inactive | TAAR1 ag count inactive
c1ccc(-c2cc(-c3ccccc3)ncn2)cc1	none
CCC(C)Sc1ccc(-c2nc3ccc(C)cn3c2NCc2ccccc2)cc1 (stereo unspecified)	TAAR1 antagonist 72 | nonsel antag count 39 | TAAR1 antag conf 57 | Ga16 ag counter inactive | TAAR1 ag count inactive
CC(C)c1c(C(=O)N/N=C/c2ccc3c(c2)OCO3)nnn1-c1nonc1N	none
CCN(CCNC(=O)C1CCN(S(=O)(=O)c2cccc3nsnc23)CC1)c1ccccc1	none
COc1ccc2oc(C(=O)OCC(=O)NC3(C#N)CCCC3)c(C)c2c1	none
CC1(C(=O)Nc2cccc3ncccc23)CCN1C(=O)Cc1ccc(-c2ccccc2)cc1 (stereo unspecified)	TAAR1 antagonist 67 (no result: CHO parental Ca, OX1R antag-1, OX1R antag-2, NTR1 agonist) | nonsel antag count 29 | TAAR1 antag conf inactive | Ga16 ag counter inactive | TAAR1 ag count inactive
COc1ccc2sc3c(=O)[nH]c4ccccc4c3c2c1	none
O=C1/C(=C/Nc2cccc([N+](=O)[O-])c2)CCc2ccccc21	TAAR1 antagonist 51 | nonsel antag count inactive | TAAR1 antag conf inactive | Ga16 ag counter inactive | TAAR1 ag count inactive
O=C1c2cccc3c2C2(O)c4c1cccc4C(=O)c1cccc(c12)C3=O	TAAR1 antagonist 71 (no result: CHO parental Ca, OX1R antag-1, OX1R antag-2, NTR1 agonist) | nonsel antag count 33 | TAAR1 antag conf 51 | Ga16 ag counter inactive | TAAR1 ag count inactive
CCOC(=O)C1=C(C)NC(C)=C(C(=O)OCC)C1C(=O)OCC(=O)NC1(C#N)CCCCC1	TAAR1 antagonist 62.7 | nonsel antag count 29.0 | TAAR1 antag conf 54.5 | Ga16 ag counter inactive | TAAR1 ag count inactive
CC(=O)Nc1ccc(Nc2nc(-c3ccccc3)nc3ccccc23)cc1	TAAR1 antagonist 59.2 | nonsel antag count 34.1 | TAAR1 antag conf 55.9 | Ga16 ag counter inactive | TAAR1 ag count inactive
Cc1cc(C)cc(OCC(=O)Nc2ccc(N3CCN(C(=O)c4ccco4)CC3)cc2)c1	TAAR1 antagonist 74 | nonsel antag count 43 | TAAR1 antag conf 62 | Ga16 ag counter 12 | TAAR1 ag count inactive
CCCCn1c(N)c(N(CC(C)C)C(=O)c2oc3c(Cl)cccc3c2C)c(=O)[nH]c1=O	none
Cc1ccc(S(=O)(=O)Nc2cccc(C(=O)N3CCN(c4ccccc4O)CC3)c2)cc1F	TAAR1 antagonist 61 | nonsel antag count 24 | TAAR1 antag conf inactive | Ga16 ag counter inactive | TAAR1 ag count inactive
O=C(Nc1ccc2c(c1)CCCN2C(=O)c1cccs1)c1c(F)cccc1Cl	TAAR1 antagonist 59 | nonsel antag count 22 | TAAR1 antag conf inactive | Ga16 ag counter inactive | TAAR1 ag count inactive
N#CCCN1CCC(N)=NC1=NC#N	none (no result: CHO parental Ca, OX1R antag-1, OX1R antag-2, NTR1 agonist)
COc1ccc(CC(=O)Nc2nc(-c3cc(OC)ccc3OC)cs2)cc1	TAAR1 antagonist 55 | nonsel antag count 22 | TAAR1 antag conf inactive | Ga16 ag counter inactive | TAAR1 ag count inactive
COc1ccc2nc(-c3ccc(CN4CCC5(CC4)CNc4ccccc45)cc3)c(-c3ccccc3)nc2c1	none (no result: CHO parental Ca, OX1R antag-1, OX1R antag-2, NTR1 agonist)
CN(C)S(=O)(=O)c1cc(NC(=O)COC(=O)CC2Sc3ccccc3NC2=O)ccc1Cl (stereo unspecified)	TAAR1 antagonist 62 | nonsel antag count 31 | TAAR1 antag conf inactive | Ga16 ag counter inactive | TAAR1 ag count inactive
CCN(CC)C(=O)c1cccc(-c2csc(C(C)(O)c3cccc(OC)c3)n2)c1 (stereo unspecified)	TAAR1 antagonist 78.3 (no result: CHO parental Ca, OX1R antag-1, OX1R antag-2, NTR1 agonist) | nonsel antag count 46.5 | TAAR1 antag conf 59.1 | Ga16 ag counter 14.7 | TAAR1 ag count inactive
C[C@H](NC(=O)c1nc[nH]c1C(=O)NCC(=O)OCc1ccccc1)C(=O)OCc1ccccc1	TAAR1 antagonist 71 | nonsel antag count 36 | TAAR1 antag conf 62 | Ga16 ag counter inactive | TAAR1 ag count inactive
Cc1cc(OCCN2CCOCC2)ccc1Cl	none
CC(C)c1ccc(/C=N/NC(=O)c2ccc(-n3cnnn3)cc2)cc1	TAAR1 antagonist 66 (no result: CHO parental Ca, OX1R antag-1, OX1R antag-2) | nonsel antag count 32 | TAAR1 antag conf inactive | Ga16 ag counter inactive | TAAR1 ag count inactive
COc1ccc(S(=O)(=O)NCC2(N3CCOCC3)CCCCC2)cc1OC	none (no result: CHO parental Ca, OX1R antag-1, OX1R antag-2)
CC(C)(C)C(=O)Nc1ccc(Sc2ccc([N+](=O)[O-])cc2)cc1	TAAR1 antagonist 91 | nonsel antag count 49 | TAAR1 antag conf 60 | Ga16 ag counter inactive | TAAR1 ag count inactive
CCOC(=O)c1ccc(NC(=O)CSc2nncn2-c2cccnc2)cc1	none
Cc1cc(=O)oc2c3c(cc(OCC(=O)NCc4ccco4)c12)OC(C)(C)CC3	TAAR1 antagonist 56.5 | nonsel antag count 23.8 | TAAR1 antag conf inactive | Ga16 ag counter inactive | TAAR1 ag count inactive
COc1ccc(-c2ccc3c(n2)CCCN3S(=O)(=O)c2ccccc2)cc1	TAAR1 antagonist 77.9 (no result: CHO parental Ca, OX1R antag-1, OX1R antag-2, NTR1 agonist) | nonsel antag count 37.7 | TAAR1 antag conf 52.1 | Ga16 ag counter inactive | TAAR1 ag count inactive
Cn1cc(CN2CCC(C(=O)Nc3ccc(Oc4ccccc4F)cc3)CC2)cn1	none
CC(C)(NS(=O)(=O)OCC(Cl)(Cl)Cl)c1ccccc1	none
Cc1nnc(SCc2cc(=O)[nH]c(/N=C(\N)Nc3ccccc3)n2)s1	none
COc1ccc(CC(=O)Nc2cccc(-c3nnc(-c4ccc(C)cc4)o3)c2)cc1OC	TAAR1 antagonist 82.0 | nonsel antag count 52.6 | TAAR1 antag conf 69.1 | Ga16 ag counter 17.2 | TAAR1 ag count inactive

Assay outcomes (PubChem)
